Source: ChEMBL document CHEMBL3228006, “Orally active esters of cephalosporin antibiotics. 3. Synthesis and biological properties of aminoacyloxymethyl esters of 7-[D(-)-mandelamido]-3-[[(1-methyl-1H-tetrazol-5-yl)thio]methyl]-3-cephem-4-carboxylic acid” (J Med Chem, 1979)

Experiments:
[1] = Chemical stability of the compound in phosphate buffer at pH 2.5 assessed as hydrolysis up to 60 mins by paper electrophoresis analysis; assay type: physicochemical; conditions: pH 2.5, 1 h
Summary of the method: (§1)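 Ester dissolved in buffer (pH 2.5, 4.5 or 6.0) at 37 °C; samples taken at 0, 20, 40, 60 min and run on paper electrophoresis strips at 400 V in 0.1 M pyridine-acetate buffer for 2 h, steamed, dried, spots seen under UV. Extent of hydrolysis estimated approximately by comparing visual UV zone intensity of ester versus parent acid.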

Streptococcus pyogenes = experiment: Antibacterial activity against Streptococcus pyogenes C203 infected in po dosed Swiss mouse assessed as protection against bacterial infection administered 1 to 5 hrs after bacterial infection; assay type: functional
Summary of the method: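 Swiss white mice (13-15 g), groups of eight, infected ip with broth suspension of S. pyogenes C203 lethal to 100% of untreated mice in 24-48 h. Five groups per test received graduated oral doses at 1 and 5 h post-challenge. ED50 by Reed and Muench method from survivors at 7 days.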

[2] = Chemical stability of the compound in phosphate buffer at pH 6 assessed as hydrolysis after 20 mins by paper electrophoresis analysis; assay type: physicochemical; conditions: for Stability: buffer, pH 6, 20 min; for degraded at 20 min: phosphate buffer, pH 6, read-out: Drug degradation; summary of the method: as §1
[3] = Drug metabolism in mouse assessed as cefamandole level in small intestine using Micrococcus luteus ATCC 9341 as detecting organism at 17 mg/kg, po by disk-plate microbiology assay; assay type: ADME, organism-based; parameters: dose 17 mg/kg, route oral; conditions: in vivo
Blood = experiment: Drug metabolism in mouse assessed as cefamandole level in blood using Micrococcus luteus ATCC 9341 as detecting organism at 17 mg/kg, po by disk-plate microbiology assay; assay type: ADME, organism-based; parameters: dose 17 mg/kg, route oral; conditions: in vivo
Summary of the method: (§2)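 Mice dosed orally at 17 mg/kg; cefamandole activity in blood or urine measured by disk-plate microbiological assay with Micrococcus luteus ATCC 9341 as detecting organism.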

[4] = Drug metabolism in mouse assessed as cefamandole level in urine using Micrococcus luteus ATCC 9341 as detecting organism at 17 mg/kg, po by disk-plate microbiology assay; assay type: ADME, organism-based; parameters: dose 17 mg/kg, route oral; conditions: in vivo; summary of the method: as §2
[5] = Chemical stability of the compound in phosphate buffer at pH 4.5 assessed as hydrolysis up to 60 mins by paper electrophoresis analysis; assay type: physicochemical; conditions: pH 4.5, 1 h; summary of the method: as §1

| Structure (SMILES) | Stability [1] | Stability [2] | Drug metabolism [3] | Drug metabolism (Blood) | Drug metabolism [4] | Stability [5] | degraded at 20 min [2] | ED50 (Streptococcus pyogenes) |
| --- | --- | --- | --- | --- | --- | --- | --- | --- |
| Cl.Cn1nnnc1SCC1=C(C(=O)OCOC(=O)CN)N2C(=O)[C@@H](NC(=O)[C@H](O)c3ccccc3)[C@H]2SC1 | Stable | Unstable | metabolite_detected | metabolite_notdetected | metabolite_notdetected | Unstable |  | 20.4 mg/kg |
| CC(C)C[C@H](N)C(=O)OCOC(=O)C1=C(CSc2nnnn2C)CS[C@@H]2[C@H](NC(=O)[C@H](O)c3ccccc3)C(=O)N12.Cl | Stable | Unstable |  |  |  | Unstable |  | 10.4 mg/kg |
| CC[C@H](C)[C@H](N)C(=O)OCOC(=O)C1=C(CSc2nnnn2C)CS[C@@H]2[C@H](NC(=O)[C@H](O)c3ccccc3)C(=O)N12.Cl | Stable | Unstable |  |  |  | Unstable |  | 8.6 mg/kg |
| Cn1nnnc1SCC1=C(C(=O)[O-])N2C(=O)[C@@H](NC(=O)[C@H](O)c3ccccc3)[C@H]2SC1.[Li+] |  |  |  |  |  |  |  | 12 mg/kg |

More lines, main results first:

| Stability [1] | Stability [2] | Drug metabolism [3] | Drug metabolism (Blood) | Drug metabolism [4] | Stability [5] | degraded at 20 min [2] | Structure (SMILES) | ED50 (Streptococcus pyogenes) |
| --- | --- | --- | --- | --- | --- | --- | --- | --- |
| Stable | Unstable | metabolite_detected | metabolite_notdetected | metabolite_notdetected | Unstable |  | CC(C)[C@H](N)C(=O)OCOC(=O)C1=C(CSc2nnnn2C)CS[C@@H]2[C@H](NC(=O)[C@H](O)c3ccccc3)C(=O)N12.Cl | 14.3 mg/kg |
| Stable |  |  |  |  | Unstable | 50% | Cl.Cn1nnnc1SCC1=C(C(=O)OCOC(=O)[C@@H](N)Cc2ccccc2)N2C(=O)[C@@H](NC(=O)[C@H](O)c3ccccc3)[C@H]2SC1 | 15.3 mg/kg |
| Stable |  | metabolite_detected | metabolite_notdetected | metabolite_notdetected | Unstable | 20% | COC(=O)[C@H](N)CC(=O)OCOC(=O)C1=C(CSc2nnnn2C)CS[C@@H]2[C@H](NC(=O)[C@H](O)c3ccccc3)C(=O)N12.Cl | 25.2 mg/kg |
